Key:
[1] = Cytotoxicity against human H1299 cells at 100 uM after 48 hrs by MTT assay; type: functional; details: NCI-H1299, 48 h
Summary of the method: (§1)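 H1299 non-small cell lung cancer cells were grown in RPMI 1640 with 10% FBS, penicillin and streptomycin at 37 °C under 5% CO2. About 2 × 10³ cells per well were seeded and left 24 h. Compounds were dissolved fresh in DMSO, diluted into complete medium and applied for 48 h. MTT was then added for 4 h at 37 °C, followed by lysis buffer (20% SDS, 50% DMF) for 16 h, and absorbance was read at 550 nm.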

[2] = Cytotoxicity against human H1299 cells at 10 uM after 48 hrs by MTT assay; type: functional; details: NCI-H1299, 48 h; summary of the method: as §1
NCI/ADR-RES = test: Antiproliferative activity against human NCI/ADR-RES cells assessed as cell growth at 10 uM; type: functional; details: read-out: Activity
Summary of the method: (§2)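 NCI 60 cell line panel, single-dose screen (10^-5 M) run by the developmental therapeutics program protocol. Results are given as growth percent of treated cells relative to untreated control cells for each line.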

SK-MEL-5 = test: Antiproliferative activity against human SK-MEL-5 cells assessed as cell growth at 10 uM; type: functional; details: read-out: Activity; summary of the method: as §2
MCF7 = test: Antiproliferative activity against human MCF7 cells assessed as cell growth at 10 uM; type: functional; details: read-out: Activity; summary of the method: as §2
SW-620 = test: Antiproliferative activity against human SW620 cells assessed as cell growth at 10 uM; type: functional; details: read-out: Activity
Summary of the method: (§3)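 NCI 60 cell line panel, single dose (10^-5 M), run per the Developmental Therapeutics Program protocol (one dose mean graph). Each result is the growth percentage of treated cells relative to untreated control cells.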

786-0 = test: Antiproliferative activity against human 786-0 cells assessed as cell growth at 10 uM; type: functional; details: read-out: Activity; summary of the method: as §2
PC-3 = test: Antiproliferative activity against human PC3 cells assessed as cell growth at 10 uM; type: functional; details: read-out: Activity; summary of the method: as §2
SF-295 = test: Antiproliferative activity against human SF295 cells assessed as cell growth at 10 uM; type: functional; details: read-out: Activity; summary of the method: as §2
HCC 2998 = test: Antiproliferative activity against human HCC2998 cells assessed as cell growth at 10 uM; type: functional; details: read-out: Activity; summary of the method: as §2
CAKI-1 = test: Antiproliferative activity against human Caki1 cells assessed as cell growth at 10 uM; type: functional; details: read-out: Activity; summary of the method: as §2
CCRF-CEM = test: Antiproliferative activity against human CCRF-CEM cells assessed as cell growth at 10 uM; type: functional; details: read-out: Activity; summary of the method: as §2
[3] = target: Telomerase reverse transcriptase (Homo sapiens) (UniProt O14746); test: Inhibition of TERT in human H1299 cells assessed as residual transcriptional activity at 10 uM after 24 hrs by SEAP reporter gene assay; values are per cent of control
MOLT-4 = test: Antiproliferative activity against human MOLT4 cells assessed as cell growth at 10 uM; type: functional; details: read-out: Activity; summary of the method: as §2
U-251 = test: Antiproliferative activity against human U251 cells assessed as cell growth at 10 uM; type: functional; details: read-out: Activity; summary of the method: as §3
A498 = test: Antiproliferative activity against human A498 cells assessed as cell growth at 10 uM; type: functional; details: read-out: Activity; summary of the method: as §2
SK-MEL-28 = test: Antiproliferative activity against human SK-MEL-28 cells assessed as cell growth at 10 uM; type: functional; details: read-out: Activity; summary of the method: as §2
NCI-H460 = test: Antiproliferative activity against human NCI-H460 cells assessed as cell growth at 10 uM; type: functional; details: read-out: Activity; summary of the method: as §2
M14 = test: Antiproliferative activity against human M14 cells assessed as cell growth at 10 uM; type: functional; details: read-out: Activity; summary of the method: as §2
MDA-MB-435 = test: Antiproliferative activity against human MDA-MB-435 cells assessed as cell growth at 10 uM; type: functional; details: read-out: Activity; summary of the method: as §2
NCI-H322M = test: Antiproliferative activity against human NCI-H322M cells assessed as cell growth at 10 uM; type: functional; details: read-out: Activity; summary of the method: as §2
HCT-116 = test: Antiproliferative activity against human HCT116 cells assessed as cell growth at 10 uM; type: functional; details: read-out: Activity; summary of the method: as §2
HOP-92 = test: Antiproliferative activity against human HOP92 cells assessed as cell growth at 10 uM; type: functional; details: read-out: Activity; summary of the method: as §2
A549 = test: Antiproliferative activity against human A549 cells assessed as cell growth at 10 uM; type: functional; details: read-out: Activity; summary of the method: as §2
MDA-MB-231 = test: Antiproliferative activity against human MDA-MB-231 cells assessed as cell growth at 10 uM; type: functional; details: read-out: Activity; summary of the method: as §2
UO-31 = test: Antiproliferative activity against human UO31 cells assessed as cell growth at 10 uM; type: functional; details: read-out: Activity; summary of the method: as §3
[4] = Antiproliferative activity against human Hs 578T cells assessed as cell growth at 10 uM; type: functional; details: read-out: Activity; summary of the method: as §2
LOX IMVI = test: Antiproliferative activity against human LOXIMVI cells assessed as cell growth at 10 uM; type: functional; details: read-out: Activity; summary of the method: as §2
ACHN = test: Antiproliferative activity against human ACHN cells assessed as cell growth at 10 uM; type: functional; details: read-out: Activity; summary of the method: as §2
HL-60(TB) = test: Antiproliferative activity against human HL-60(TB) cells assessed as cell growth at 10 uM; type: functional; details: read-out: Activity
Summary of the method: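 NCI Developmental Therapeutics Program 60-cell-line one-dose screen at 10^-5 M. Readout is growth percentage of treated cells relative to untreated control cells.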

UACC-62 = test: Antiproliferative activity against human UACC62 cells assessed as cell growth at 10 uM; type: functional; details: read-out: Activity; summary of the method: as §3
[5] = target: Telomerase reverse transcriptase (Homo sapiens) (UniProt O14746); test: Inhibition of TERT in human H1299 cells assessed as residual transcriptional activity at 100 uM after 24 hrs by SEAP reporter gene assay; values are per cent of control
HCT-15 = test: Antiproliferative activity against human HCT15 cells assessed as cell growth at 10 uM; type: functional; details: read-out: Activity; summary of the method: as §2
OVCAR-4 = test: Antiproliferative activity against human OVCAR4 cells assessed as cell growth at 10 uM; type: functional; details: read-out: Activity; summary of the method: as §2
T47D = test: Antiproliferative activity against human T47D cells assessed as cell growth at 10 uM; type: functional; details: read-out: Activity; summary of the method: as §3
OVCAR-3 = test: Antiproliferative activity against human OVCAR-3 cells assessed as cell growth at 10 uM; type: functional; details: read-out: Activity; summary of the method: as §2
NCI-H522 = test: Antiproliferative activity against human NCI-H522 cells assessed as cell growth at 10 uM; type: functional; details: read-out: Activity; summary of the method: as §2
SK-OV-3 = test: Antiproliferative activity against human SKOV3 cells assessed as cell growth at 10 uM; type: functional; details: read-out: Activity; summary of the method: as §2
EKVX = test: Antiproliferative activity against human EKVX cells assessed as cell growth at 10 uM; type: functional; details: read-out: Activity; summary of the method: as §2
HT-29 = test: Antiproliferative activity against human HT-29 cells assessed as cell growth at 10 uM; type: functional; details: read-out: Activity; summary of the method: as §2
SF-268 = test: Antiproliferative activity against human SF268 cells assessed as cell growth at 10 uM; type: functional; details: read-out: Activity; summary of the method: as §2
NCI-H23 = test: Antiproliferative activity against human NCI-H23 cells assessed as cell growth at 10 uM; type: functional; details: read-out: Activity; summary of the method: as §2
SNB-75 = test: Antiproliferative activity against human SNB75 cells assessed as cell growth at 10 uM; type: functional; details: read-out: Activity; summary of the method: as §3
OVCAR-8 = test: Antiproliferative activity against human OVCAR8 cells assessed as cell growth at 10 uM; type: functional; details: read-out: Activity; summary of the method: as §2
SR = test: Antiproliferative activity against human SR cells assessed as cell growth at 10 uM; type: functional; details: read-out: Activity; summary of the method: as §3
Malme-3M = test: Antiproliferative activity against human MALME-3M cells assessed as cell growth at 10 uM; type: functional; details: read-out: Activity; summary of the method: as §2
TK-10 = test: Antiproliferative activity against human TK10 cells assessed as cell growth at 10 uM; type: functional; details: read-out: Activity; summary of the method: as §3

Chain of Telomerase reverse transcriptase (Homo sapiens) (O14746 whole entry): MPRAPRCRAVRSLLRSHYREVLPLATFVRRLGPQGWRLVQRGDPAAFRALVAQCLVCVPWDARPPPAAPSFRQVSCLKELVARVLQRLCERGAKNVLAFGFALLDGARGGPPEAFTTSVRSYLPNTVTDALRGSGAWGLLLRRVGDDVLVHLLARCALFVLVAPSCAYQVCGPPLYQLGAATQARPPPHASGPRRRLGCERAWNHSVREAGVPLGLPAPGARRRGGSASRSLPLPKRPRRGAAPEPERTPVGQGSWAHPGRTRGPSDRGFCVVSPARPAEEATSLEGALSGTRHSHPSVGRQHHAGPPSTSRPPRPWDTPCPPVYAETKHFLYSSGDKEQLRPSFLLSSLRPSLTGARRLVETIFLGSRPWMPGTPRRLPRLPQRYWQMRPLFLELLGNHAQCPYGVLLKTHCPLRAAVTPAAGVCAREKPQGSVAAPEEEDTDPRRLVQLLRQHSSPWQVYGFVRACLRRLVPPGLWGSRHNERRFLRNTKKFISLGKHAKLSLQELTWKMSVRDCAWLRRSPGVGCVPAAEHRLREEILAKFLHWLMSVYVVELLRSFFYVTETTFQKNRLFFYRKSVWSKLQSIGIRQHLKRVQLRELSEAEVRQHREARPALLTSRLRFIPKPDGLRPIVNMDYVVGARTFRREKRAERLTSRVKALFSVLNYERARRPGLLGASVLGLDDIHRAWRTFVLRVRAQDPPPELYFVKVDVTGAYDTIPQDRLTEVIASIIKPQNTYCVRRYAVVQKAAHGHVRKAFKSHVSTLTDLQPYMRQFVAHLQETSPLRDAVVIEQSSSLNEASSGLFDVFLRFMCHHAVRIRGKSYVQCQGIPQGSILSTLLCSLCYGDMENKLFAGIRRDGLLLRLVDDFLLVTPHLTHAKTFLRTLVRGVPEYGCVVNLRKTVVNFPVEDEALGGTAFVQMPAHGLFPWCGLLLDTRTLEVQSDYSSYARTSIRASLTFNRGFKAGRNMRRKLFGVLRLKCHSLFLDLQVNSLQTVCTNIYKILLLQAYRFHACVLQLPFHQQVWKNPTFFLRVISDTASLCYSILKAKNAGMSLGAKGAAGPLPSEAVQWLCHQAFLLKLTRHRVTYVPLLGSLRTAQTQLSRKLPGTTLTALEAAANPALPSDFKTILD

O=C1c2ccccc2C(=O)c2c1ccc1nc(-c3ccc4c(c3)OCO4)[nH]c21
viability at 100 µM [1]: 40%
viability at 10 µM [2]: 67%
growth at 10 µM (NCI/ADR-RES): 105%
growth at 10 µM (SK-MEL-5): 98.7%
growth at 10 µM (MCF7): 46.5%
growth at 10 µM (SW-620): 91.9%
growth at 10 µM (786-0): 107%
growth at 10 µM (PC-3): 107%
growth at 10 µM (SF-295): 115%
growth at 10 µM (HCC 2998): 85.7%
growth at 10 µM (CAKI-1): 114%
growth at 10 µM (CCRF-CEM): 99.6%
residual activity [3]: 61%
growth at 10 µM (MOLT-4): 105%
growth at 10 µM (U-251): 111%
growth at 10 µM (A498): 91.7%
growth at 10 µM (SK-MEL-28): 116%
growth at 10 µM (NCI-H460): 109%
growth at 10 µM (M14): 120%
growth at 10 µM (MDA-MB-435): 110%
growth at 10 µM (NCI-H322M): 150%
growth at 10 µM (HCT-116): 116%
growth at 10 µM (HOP-92): 65.3%
growth at 10 µM (A549): 102%
growth at 10 µM (MDA-MB-231): 107%
growth at 10 µM (UO-31): 73.4%
growth at 10 µM [4]: 106%
growth at 10 µM (LOX IMVI): 99.6%
growth at 10 µM (ACHN): 104%
growth at 10 µM (HL-60(TB)): 127%
growth at 10 µM (UACC-62): 98.1%
residual activity [5]: 34%
growth at 10 µM (HCT-15): 106%
growth at 10 µM (OVCAR-4): 101%
growth at 10 µM (T47D): 107%
growth at 10 µM (OVCAR-3): 107%
growth at 10 µM (NCI-H522): 83.3%
growth at 10 µM (SK-OV-3): 139%
growth at 10 µM (EKVX): 94.2%
growth at 10 µM (HT-29): 95.8%
growth at 10 µM (SF-268): 100%
growth at 10 µM (NCI-H23): 94.3%
growth at 10 µM (SNB-75): 102%
growth at 10 µM (OVCAR-8): 96.5%
growth at 10 µM (SR): 91.7%

CCc1nc2ccc3c(c2[nH]1)C(=O)c1ccccc1C3=O
viability at 100 µM [1]: 37%
viability at 10 µM [2]: 82%
growth at 10 µM (NCI/ADR-RES): 74.4%
growth at 10 µM (SK-MEL-5): 60.8%
growth at 10 µM (MCF7): 69.8%
growth at 10 µM (SW-620): 73.1%
growth at 10 µM (Malme-3M): 56.9%
growth at 10 µM (786-0): 76.6%
growth at 10 µM (PC-3): 48.5%
growth at 10 µM (SF-295): 75.8%
growth at 10 µM (HCC 2998): 67.7%
growth at 10 µM (TK-10): 33.8%
growth at 10 µM (CCRF-CEM): 45.4%
residual activity [3]: 59%
growth at 10 µM (MOLT-4): 64.2%
growth at 10 µM (U-251): 60.1%
growth at 10 µM (A498): 28.9%
growth at 10 µM (SK-MEL-28): 86.8%
growth at 10 µM (NCI-H460): 59.8%
growth at 10 µM (M14): 60.1%
growth at 10 µM (MDA-MB-435): 84.4%
growth at 10 µM (NCI-H322M): 31.4%
growth at 10 µM (HCT-116): 47.6%
growth at 10 µM (HOP-92): 41.4%
growth at 10 µM (A549): 68.2%
growth at 10 µM (MDA-MB-231): 78%
growth at 10 µM (UO-31): 23.9%
growth at 10 µM [4]: -18.6%
growth at 10 µM (LOX IMVI): 40%
growth at 10 µM (ACHN): 25%
growth at 10 µM (HL-60(TB)): 41.8%
growth at 10 µM (UACC-62): 51.4%
residual activity [5]: 25%
growth at 10 µM (HCT-15): 42.2%
growth at 10 µM (OVCAR-4): 48.8%
growth at 10 µM (T47D): 63%
growth at 10 µM (OVCAR-3): 78.2%
growth at 10 µM (NCI-H522): 41.5%
growth at 10 µM (SK-OV-3): 25.8%
growth at 10 µM (EKVX): 52.3%
growth at 10 µM (HT-29): 64.5%
growth at 10 µM (SF-268): 80.4%
growth at 10 µM (NCI-H23): 71.4%
growth at 10 µM (SNB-75): 55.1%
growth at 10 µM (OVCAR-8): 72.9%
growth at 10 µM (SR): 52.5%

Reference: ChEMBL document CHEMBL1152649, “Synthesis, cytotoxicity and human telomerase inhibition activities of a series of 1,2-heteroannelated anthraquinones and anthra[1,2-d]imidazole-6,11-dione homologues” (2009)
